The target of data set [1] is T1, Cytochrome P450 11B1, mitochondrial (Homo sapiens, UniProt P15538).
T1 sequence (P15538 whole entry): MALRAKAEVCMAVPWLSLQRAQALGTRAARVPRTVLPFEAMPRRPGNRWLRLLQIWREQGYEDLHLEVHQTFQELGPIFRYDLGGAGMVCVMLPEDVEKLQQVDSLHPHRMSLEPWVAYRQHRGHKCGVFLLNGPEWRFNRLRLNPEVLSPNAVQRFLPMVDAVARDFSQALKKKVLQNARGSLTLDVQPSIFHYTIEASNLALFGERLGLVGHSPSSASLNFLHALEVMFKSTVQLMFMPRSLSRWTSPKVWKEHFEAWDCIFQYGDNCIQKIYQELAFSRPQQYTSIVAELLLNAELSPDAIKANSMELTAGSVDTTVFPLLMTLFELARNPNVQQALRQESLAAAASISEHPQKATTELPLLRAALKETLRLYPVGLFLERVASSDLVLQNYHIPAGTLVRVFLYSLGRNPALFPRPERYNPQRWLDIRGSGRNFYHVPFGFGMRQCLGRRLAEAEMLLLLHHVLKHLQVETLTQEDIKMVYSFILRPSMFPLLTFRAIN
Description: Inhibition of human recombinant CYP11B1 using deoxycortisol as substrate incubated for 60 mins by cell-based HPLC analysis. It counts as ADME. In a few lines:
(§1)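 Recombinant human CYP11B2 or CYP11B1. Substrate and product steroids both monitored by HPLC-MS. Selectivity taken as CYP11B1 IC50 / CYP11B2 IC50.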

Data set [2] has as its target T2, Cytochrome P450 11B2, mitochondrial (Homo sapiens, UniProt P19099).
T2 sequence (P19099 whole entry): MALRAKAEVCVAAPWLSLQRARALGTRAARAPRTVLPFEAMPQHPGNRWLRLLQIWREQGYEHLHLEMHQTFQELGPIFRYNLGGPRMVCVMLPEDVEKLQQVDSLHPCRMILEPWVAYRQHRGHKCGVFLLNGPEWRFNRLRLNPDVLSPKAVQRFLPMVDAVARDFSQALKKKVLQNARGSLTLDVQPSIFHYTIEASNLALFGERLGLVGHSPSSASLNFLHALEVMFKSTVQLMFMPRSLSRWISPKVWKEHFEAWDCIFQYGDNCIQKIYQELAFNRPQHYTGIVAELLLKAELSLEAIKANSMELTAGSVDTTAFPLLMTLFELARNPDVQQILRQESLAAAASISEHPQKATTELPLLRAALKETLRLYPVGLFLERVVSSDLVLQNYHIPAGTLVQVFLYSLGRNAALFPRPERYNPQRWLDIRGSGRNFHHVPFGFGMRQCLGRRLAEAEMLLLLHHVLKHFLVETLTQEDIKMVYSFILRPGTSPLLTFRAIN
Description: Inhibition of human recombinant CYP11B2 using deoxycorticosterone as substrate incubated for 90 mins by cell-based HPLC analysis. In short, it runs like this:
as §1

The species entered for the next data set is Homo sapiens. Description: Selectivity index, ratio of IC50 for human recombinant CYP11B1 to IC50 for human recombinant CYP11B2. In a few lines:
as §1

Data set [3] in a line: Tmax in cynomolgus monkey at 1 mg/kg, po measured after 24 or 72 hrs. Format: ADME, organism-based, Macaca fascicularis. As to conditions: in vivo. In short, it runs like this:
(§2)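 Male cynomolgus monkeys dosed orally at 1 mg/kg in 0.5% CMC, 0.1% Tween-80, 1% DMSO. Plasma drug concentrations followed out to 24 or 72 h. Cmax, Tmax, AUC0-24 and t1/2 derived from plasma levels.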

The nature of data set [4]: Cmax in cynomolgus monkey at 1 mg/kg, po measured after 24 or 72 hrs. It counts as ADME, organism-based, Macaca fascicularis. Set-up: dose 1 mg/kg, route oral. As to conditions: in vivo. In short, it runs like this: as §2
Data set [5] is described as follows: Half life in cynomolgus monkey at 1 mg/kg, po measured after 24 or 72 hrs. It counts as ADME, organism-based, Macaca fascicularis. The conditions noted are these: in vivo. In a few lines: as §2
A short description of data set [6]: AUC (0 to 24 hrs) in cynomolgus monkey at 1 mg/kg, po measured after 24 or 72 hrs. The conditions noted are these: in vivo. It counts as ADME, organism-based, Macaca fascicularis. On the set-up: time < 24 hr, dose 1 mg/kg, route oral. In a few lines: as §2
Data set [7] can be described thus: Stability in cynomolgus monkey liver microsomes assessed as parent compound remaining at 1 uM measured after 65 mins by LC/MS-MS analysis. It counts as ADME, Macaca fascicularis, Microsome. As to conditions: read-out: Stability. In a few lines:
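Parent compound percentage remaining after 65 min incubation with cynomolgus monkey liver microsomes.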
In general terms: Liver microsomes are vesicles of endoplasmic reticulum, rich in cytochrome P450 enzymes.

Data set [8] in a line: Thermodynamic solubility in phosphate free buffer pH 7.4 incubated for 24 hrs by HPLC/LCMS-MS based shake flask method. It counts as physicochemical. The conditions noted are these: read-out: Therm_solubility.

Converted amounts (≈) assume the structure as drawn. Some results are limits rather than exact numbers.

For the compound `Fc1ccc2nc(-c3cnco3)n(C3CC3)c2c1`, the IC50 in data set [1] and in [2] was more than 10 µM throughout.

`CC(F)(F)c1ncncc1-c1nc2cc(F)c(F)cc2n1C1CC1`: the Ratio IC50 in the data set listed under Homo sapiens amounted to 114. In addition, the IC50 – broadly, the point on the concentration scale where inhibition reaches its midpoint – is 5.72 µM in data set [1] and 0.05 µM in data set [2].

As for `N#Cc1ccc2nc(-c3cncnc3C(F)F)n(C3CC3)c2c1`, the Ratio IC50 in the data set listed under Homo sapiens was 226. Also, the Tmax (commonly the time at which the peak concentration occurs) in data set [3] came out at 2 h. For the same compound, the results for the IC50 in data set [1] and in [2] were 2.03 µM and 0.009 µM, respectively. For the same compound, the Cmax (usually the highest concentration seen after dosing) in data set [4] was 1 µM. In data set [5], the half-life (in general, the time needed for the level to fall by half in the phase considered) is 5.4 h. Moreover, the AUC(0-t) (commonly the area under the concentration-time curve up to a stated or last time point) at 24 h in [6] is 8.3 µM·h. Moreover, the remaining at 65 min, 1 µM in data set [7] turned out to be 84%.

Turning to `CC(C)c1ncncc1-c1nc2cc(F)c(F)cc2n1C1CC1`, the Ratio IC50 in the data set listed under Homo sapiens turned out to be 381. Also, the IC50 in data set [1] was determined as 1.91 µM; in data set [2] it was 0.005 µM. The remaining at 65 min, 1 µM in data set [7] is 80%.

Regarding `CNc1ncncc1-c1nc2cc(F)c(F)cc2n1C1CC1`, the Ratio IC50 in the data set listed under Homo sapiens is more than 195. Moreover, the 50% inhibitory concentration (IC50) in [1] is 0.39 µM; in [2] it was less than 0.002 µM.

On to `Fc1ccc2nc(-n3ccnn3)n(C3CC3)c2c1`, for which the Ratio IC50 in the data set listed under Homo sapiens was 8.5. Further, the concentration for half-maximal inhibition (IC50) in data set [1] amounted to 9.07 µM; in data set [2] it was 1.06 µM.

Turning to `Fc1ccc2nc(-c3cncs3)n(C3CC3)c2c1`, the Ratio IC50 in the data set listed under Homo sapiens is 73. Further, the IC50 worked out at 4.52 µM in [1] and 0.062 µM in [2].

As to `Fc1cc2nc(-c3cncnc3NCCC(F)(F)F)n(C3CC3)c2cc1F`, in the data set listed under Homo sapiens, the Ratio IC50 turned out to be 126. The values for the concentration for half-maximal inhibition (IC50) in data set [1] and in data set [2] were 0.378 µM and 0.003 µM, respectively. Further, the remaining at 65 min, 1 µM in data set [7] was 55%.

Turning to `Cc1ncncc1-c1nc2cc(F)c(F)cc2n1C1CC1`, in the data set filed under Homo sapiens, the Ratio IC50 was found to be 244. For the same compound, in [3], the time of peak concentration (Tmax) amounted to 0.5 h. In [4], this compound gave a Cmax of 1.26 µM. This compound also had a half-life in data set [5] of 4.2 h. Further, the area under the curve AUC(0-t) at 24 h in data set [6] was found to be 3 µM·h. Moreover, in data set [7], the remaining at 65 min, 1 µM is 72%.

As for `N#Cc1ccc2nc(-c3cncnc3C(F)(F)F)n(C3CC3)c2c1`, in the data set listed under Homo sapiens, the Ratio IC50 stood at 261. Also, the IC50 in data set [1] came out at 4.17 µM; in [2], 0.016 µM. The remaining at 65 min, 1 µM in [7] was 62%.

As for `N#Cc1ccc2nc(-c3cncnc3C(F)F)n(C3CC3)c2n1`, the Ratio IC50 in the data set filed under Homo sapiens stood at 135. Moreover, the time to peak (Tmax) in data set [3] was determined as 2 h. For the same compound, the IC50 in [1] came to 3.93 µM; in data set [2], 0.029 µM. Besides, the Cmax in data set [4] stood at 2.88 µM. In data set [5], this compound had a half-life of 7.5 h. The compound further had an AUC(0-t) at 24 h in [6] of 32.2 µM·h. In addition, the remaining at 65 min, 1 µM in data set [7] came to 101%.

Regarding `CN(C)c1ncncc1-c1nc2cc(F)c(F)cc2n1C1CC1`, the Ratio IC50 in the data set filed under Homo sapiens was 159. Further, the figures for the IC50 in data set [1] and in [2] were 4.63 µM and 0.029 µM, respectively. Also, the remaining at 65 min, 1 µM in [7] was found to be 6%.

In the case of `Fc1cc2nc(-c3cncnc3C3CC3)n(C3CC3)c2cc1F`, the Ratio IC50 in the data set filed under Homo sapiens was more than 58. In addition, the IC50 in [1] was more than 10 µM; in data set [2], 0.172 µM.

Regarding `Fc1ccc2nc(-c3cn[nH]c3)n(C3CC3)c2c1`, the Ratio IC50 in the data set filed under Homo sapiens amounted to 2. The IC50 in data set [1] was 1.67 µM; in data set [2], 0.782 µM.

As to `Fc1cc2nc(-c3cncnc3C(F)F)n(C3CC3)c2cc1F`, the Ratio IC50 in the data set filed under Homo sapiens was 240. Besides, the Tmax in [3] was 1 h. For the same compound, the IC50 in data set [1] worked out at 4.32 µM; in [2], 0.018 µM. In addition, in data set [4], the maximum concentration (Cmax) is 0.62 µM. The same compound showed a half-life in data set [5] of 15.3 h. The compound further yielded an AUC(0-t) at 24 h in [6] of 8.8 µM·h. Moreover, the remaining at 65 min, 1 µM in data set [7] was 106%.

`Fc1ccc2nc(-c3cccnn3)n(C3CC3)c2c1`: in the data set filed under Homo sapiens, the Ratio IC50 was more than 24. Further, the 50% inhibitory concentration (IC50) was more than 10 µM in data set [1] and 0.412 µM in [2].

As for `Fc1ccc2nc(-c3cncnc3)n(C3CC3)c2c1`, the Ratio IC50 in the data set filed under Homo sapiens stood at 136.

`Fc1ccc2nc(-c3cnccn3)n(C3CC3)c2c1`: the Ratio IC50 in the data set listed under Homo sapiens is more than 18. For the same compound, the figures for the IC50 in [1] and in data set [2] were more than 10 µM and 0.541 µM, respectively.

In the case of `N#Cc1ncncc1-c1nc2cc(F)c(F)cc2n1C1CC1`, the Ratio IC50 in the data set filed under Homo sapiens stood at 383. The values for the IC50 in data set [1] and in [2] were 4.99 µM and 0.013 µM, respectively. In addition, the remaining at 65 min, 1 µM in [7] turned out to be 85%.

`N#Cc1ccc2nc(-c3cncnc3C(F)(F)F)n(C3CC3)c2n1`: in [8], the solubility thermodynamic at 24 h was 153 µM (≈ 50.5 µg/mL). The Ratio IC50 in the data set filed under Homo sapiens was 200. Also, in [3], the time to peak (Tmax) is 0.5 h. For the same compound, the IC50 in [1] was determined as 4.81 µM; in data set [2], 0.024 µM. For the same compound, the Cmax in [4] was determined as 1.68 µM. This compound also showed a half-life in data set [5] of 5.3 h. Moreover, the AUC(0-t) at 24 h in [6] turned out to be 10.1 µM·h. Moreover, in [7], the remaining at 65 min, 1 µM was found to be 87%.

Regarding `CCc1ncncc1-c1nc2cc(F)c(F)cc2n1C1CC1`, the Ratio IC50 in the data set listed under Homo sapiens came out at 416. The half-maximal inhibitory concentration (IC50) is 3.33 µM in [1] and 0.008 µM in [2]. Besides, the remaining at 65 min, 1 µM in data set [7] was found to be 78%.

With `Fc1cc2nc(-c3cncnc3)n(C3CC3)c2cc1F`, the Ratio IC50 in the data set listed under Homo sapiens came to 103. Further, the results for the IC50 in data set [1] and in data set [2] were 2.27 µM and 0.022 µM, respectively. In addition, in [7], the remaining at 65 min, 1 µM is 98%.

The values are drawn from ChEMBL document CHEMBL4304781, “Development of Highly Selective Pyrimidine-Based Aldosterone Synthase (CYP11B2) Inhibitors” (ACS Med Chem Lett, 2019).
